Data from ChEMBL document CHEMBL1149634, “1-Acylthiosemicarbazides, 1,2,4-triazole-5(4H)-thiones, 1,3,4-thiadiazoles and hydrazones containing 5-methyl-2-benzoxazolinones: synthesis, analgesic-anti-inflammatory and antimicrobial activities” (2007).
Values after ≈ are worked out from the molar mass of the structure shown.

Columns and labels:
[1] = tested on: Mus musculus; test: Antiinflammatory activity against carrageenan-induced hind paw oedema in mouse assessed as inhibition of swelling thickness at 10 mg/kg, po after 180 mins; assay type: functional; settings: 3 h
Method in brief: (§1)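 Fasted mice (n = 5–6) were dosed orally with the sample in 0.5% CMC/water. One hour later, carrageenan (0.5 mg/25 µl in 154 mM saline) was injected subplantar into the right hind paw. The right-minus-left footpad thickness difference was measured with dial gauge callipers every 90 min over 6 h. Inhibition % is calculated versus vehicle control; mean ± SEM, Student's t test.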

[2] = tested on: Mus musculus; test: Antiinflammatory activity against carrageenan-induced hind paw oedema in mouse assessed as inhibition of swelling thickness at 10 mg/kg, po after 270 mins; assay type: functional; settings: 4.5 h; method in brief: as §1
[3] = tested on: Mus musculus; test: Antiinflammatory activity against carrageenan-induced hind paw oedema in mouse assessed as inhibition of swelling thickness at 10 mg/kg, po after 360 mins; assay type: functional; settings: 6 h; method in brief: as §1
[4] = organism: Mus musculus; test: animal or person; settings: po, 1.5 h, read-out: Inhibition
[5] = tested on: Mus musculus; test: Analgesic activity in mouse assessed as inhibition of hind paw lick at 100 mg/kg, ip by hot plate test; assay type: functional; settings: route intraperitoneal
[6] = tested on: Mus musculus; test: Analgesic activity in mouse assessed as inhibition of acetic acid induced-abdominal writhing at 100 mg/kg, ip by Koster test; assay type: functional; settings: Abdomen, route intraperitoneal
[7] = tested on: Mus musculus; test: Antiinflammatory activity against carrageenan-induced hind paw oedema in mouse assessed as inhibition of swelling thickness at 100 mg/kg, po after 90 mins; assay type: functional; settings: 1.5 h; method in brief: as §1
[8] = tested on: Mus musculus; test: Antiinflammatory activity against carrageenan-induced hind paw oedema in mouse assessed as inhibition of swelling thickness at 100 mg/kg, po after 180 mins; assay type: functional; settings: 3 h; method in brief: as §1
[9] = tested on: Mus musculus; test: Antiinflammatory activity against carrageenan-induced hind paw oedema in mouse assessed as swelling thickness at 50 mg/kg, po after 180 mins; assay type: functional; method in brief: as §1
[10] = tested on: Mus musculus; test: Antiinflammatory activity against carrageenan-induced hind paw oedema in mouse assessed as inhibition of swelling thickness at 200 mg/kg, po after 180 mins; assay type: functional; settings: 3 h; method in brief: as §1
[11] = tested on: Mus musculus; test: Antiinflammatory activity against carrageenan-induced hind paw oedema in mouse assessed as swelling thickness at 50 mg/kg, po after 270 mins; assay type: functional; method in brief: as §1
[12] = tested on: Mus musculus; test: Antiinflammatory activity against carrageenan-induced hind paw oedema in mouse assessed as inhibition of swelling thickness at 200 mg/kg, po after 270 mins; assay type: functional; settings: 4.5 h; method in brief: as §1
[13] = tested on: Mus musculus; test: Antiinflammatory activity against carrageenan-induced hind paw oedema in mouse assessed as inhibition of swelling thickness at 100 mg/kg, po after 360 mins; assay type: functional; settings: 6 h; method in brief: as §1
[14] = tested on: Mus musculus; test: Antiinflammatory activity against carrageenan-induced hind paw oedema in mouse assessed as swelling thickness at 50 mg/kg, po after 360 mins; assay type: functional; method in brief: as §1
[15] = tested on: Mus musculus; test: Toxicity in mouse assessed as ulceration effect at 200 mg/kg; assay type: functional, organism-based; set-up: dose 200 mg/kg
Method in brief: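 Mice given 200 mg/kg orally in the carrageenan oedema study were killed under deep ether anaesthesia 6 h after treatment. Stomachs were opened along the greater curvature and examined under a dissecting microscope for lesions or bleeding. Result is expressed as the ratio of ulcerated animals per group.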

[16] = tested on: Staphylococcus aureus; test: Antibacterial activity against Staphylococcus aureus ATCC 29213 after 24 hrs by broth microdilution test; assay type: functional; settings: ATCC 29213, 24 h
Method in brief: (§2)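 NCCLS broth microdilution in Mueller-Hinton broth with an inoculum of 5 × 10^5 cfu/mL. Compounds were dissolved in DMSO, diluted in sterile water, and tested as twofold dilutions from 512 to 0.5 µg/mL. Plates were incubated at 35 °C for 24 h. MIC is the lowest concentration preventing visible growth.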

[17] = tested on: Enterococcus faecalis; test: Antibacterial activity against Enterococcus faecalis ATCC 29212 after 24 hrs by broth microdilution test; assay type: functional; settings: ATCC 29212, 24 h; method in brief: as §2
[18] = tested on: Escherichia coli; test: Antibacterial activity against Escherichia coli ATCC 25922 after 24 hrs by broth microdilution test; assay type: functional; settings: ATCC 25922, 24 h; method in brief: as §2
[19] = tested on: Pseudomonas aeruginosa; test: Antibacterial activity against Pseudomonas aeruginosa ATCC 27853 after 24 hrs by broth microdilution test; assay type: functional; settings: ATCC 27853, 24 h; method in brief: as §2
[20] = tested on: Candida albicans; test: Antifungal activity against Candida albicans ATCC 90028 after 48 hrs by broth microdilution test; assay type: functional; settings: ATCC 90028, 48 h
Method in brief: (§3)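 Yeasts tested by NCCLS M27-A broth microdilution in RPMI 1640 (with L-glutamine, without sodium bicarbonate) with an inoculum of 0.5–2.5 × 10^3 cfu/mL. Compounds were prepared from DMSO solution diluted in water as twofold dilutions from 512 to 0.5 µg/mL. Plates were incubated at 35 °C for 48 h. MIC is the lowest concentration giving no visible growth.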

[21] = tested on: Pichia kudriavzevii; test: Antifungal activity against Candida krusei ATCC 6258 after 48 hrs by broth microdilution test; assay type: functional; settings: ATCC 6258, 48 h; method in brief: as §3
[22] = tested on: Candida parapsilosis; test: Antifungal activity against Candida parapsilosis ATCC 22019 after 48 hrs by broth microdilution test; assay type: functional; settings: Lodderomyces parapsilosis, ATCC 22019, 48 h; method in brief: as §3
[23] = tested on: Mus musculus; test: Antiinflammatory activity against carrageenan-induced hind paw oedema in mouse assessed as inhibition of swelling thickness at 50 mg/kg, po after 90 mins; assay type: functional; settings: 1.5 h; method in brief: as §1
[24] = tested on: Mus musculus; test: Antiinflammatory activity against carrageenan-induced hind paw oedema in mouse assessed as swelling thickness at 100 mg/kg, po after 270 mins; assay type: functional; method in brief: as §1
[25] = tested on: Mus musculus; test: Antiinflammatory activity against carrageenan-induced hind paw oedema in mouse assessed as swelling thickness at 200 mg/kg, po after 360 mins; assay type: functional; method in brief: as §1
[26] = tested on: Mus musculus; test: Analgesic activity in mouse assessed as inhibition of acetic acid induced-abdominal writhing at 200 mg/kg, ip by Koster test; assay type: functional; settings: Abdomen, route intraperitoneal
[27] = tested on: Mus musculus; test: Antiinflammatory activity against carrageenan-induced hind paw oedema in mouse assessed as inhibition of swelling thickness at 200 mg/kg, po after 90 mins; assay type: functional; settings: 1.5 h; method in brief: as §1
[28] = tested on: Mus musculus; test: Antiinflammatory activity against carrageenan-induced hind paw oedema in mouse assessed as inhibition of swelling thickness at 100 mg/kg, po after 270 mins; assay type: functional; settings: 4.5 h; method in brief: as §1
[29] = tested on: Mus musculus; test: Antiinflammatory activity against carrageenan-induced hind paw oedema in mouse assessed as inhibition of swelling thickness at 200 mg/kg, po after 360 mins; assay type: functional; settings: 6 h; method in brief: as §1

Row | Compound | inhibition in vivo at 100 mg/kg [5] | inhibition in vivo at 100 mg/kg [6] | inhibition in vivo at 100 mg/kg [7] | inhibition in vivo at 100 mg/kg [8] | Activity [9] | inhibition in vivo at 200 mg/kg [10] | Activity [11] | inhibition in vivo at 200 mg/kg [12] | Activity [14] | MIC [16] | MIC [17] | MIC [18] | MIC [19] | MIC [20] | MIC [21] | MIC [22] | inhibition in vivo at 50 mg/kg [23] | also measured
1 | COc1ccc2c(c1)c(CC(=O)O)c(C)n2C(=O)c1ccc(Cl)cc1 [INDOMETHACIN] | – | – | – | – | – | – | – | – | – | – | – | – | – | – | – | – | – | inhibition in vivo at 10 mg/kg [1]: 43%; inhibition in vivo at 10 mg/kg [2]: 46.3%; inhibition in vivo at 10 mg/kg [3]: 41.6%; inhibition in vivo at 10 mg/kg [4]: 42%
2 | Cc1ccc2oc(=O)n(CC(=O)N/N=C/c3ccc(Br)cc3)c2c1 | 20.3% | 72.6% | 44.4% | 43.7% | 94.6% | 46.9% | 95.9% | 11.1% | 83% | > 512 µg/mL | > 512 µg/mL | > 512 µg/mL | > 512 µg/mL | 64 µg/mL (≈ 165 µM) | 256 µg/mL (≈ 659 µM) | 128 µg/mL (≈ 330 µM) | 1.9% | inhibition in vivo at 100 mg/kg [13]: 19.1%; Activity [15]: Toxic; Activity [24]: 92%; Activity [25]: 84.4%
3 | CC(=O)Oc1ccccc1C(=O)O [ASPIRIN] | – | – | – | – | – | – | – | – | – | – | – | – | – | – | – | – | – | inhibition in vivo at 200 mg/kg [26]: 65.7%
4 | CCNc1nnc(Cn2c(=O)oc3ccc(C)cc32)s1 | 25.4% | 68.5% | 84.8% | 33.8% | 90.1% | 71.3% | 102.8% | 45.4% | 94% | 512 µg/mL (≈ 1760 µM) | > 512 µg/mL | 512 µg/mL (≈ 1760 µM) | 512 µg/mL (≈ 1760 µM) | 512 µg/mL (≈ 1760 µM) | 512 µg/mL (≈ 1760 µM) | 256 µg/mL (≈ 882 µM) | 7.9% | inhibition in vivo at 200 mg/kg [27]: 85.3%; inhibition in vivo at 100 mg/kg [28]: 7.1%; inhibition in vivo at 200 mg/kg [29]: 11.1%
